Bioassay records as filed in PubChem.
Hits are enriched below; roughly 2.5% of the tested compounds scored in any of these assays.
SENP7 block = blocks the human protease SENP7; Q9BQF6; recombinant SENP7, Z-RLRGG-aminoluciferin luminescence, 40 min; inhibition, % at 5 µM; 1.5% of 330,000 active; AID 434973;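 active means inhibition above about 50% at the single test dose, limit read from the data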;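 further: plate controls were DMSO with enzyme for no effect and no enzyme buffer wells for full effect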
Target sequence (Q9BQF6 706-1050 limits assumed): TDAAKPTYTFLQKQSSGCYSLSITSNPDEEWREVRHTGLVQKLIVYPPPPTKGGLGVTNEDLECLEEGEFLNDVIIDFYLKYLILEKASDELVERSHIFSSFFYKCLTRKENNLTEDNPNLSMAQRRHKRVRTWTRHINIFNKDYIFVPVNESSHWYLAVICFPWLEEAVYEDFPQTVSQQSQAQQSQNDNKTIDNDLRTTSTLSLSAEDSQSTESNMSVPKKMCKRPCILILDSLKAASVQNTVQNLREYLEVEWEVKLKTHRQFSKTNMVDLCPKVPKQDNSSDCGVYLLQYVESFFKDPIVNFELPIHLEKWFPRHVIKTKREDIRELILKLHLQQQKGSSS
SENP8 block-1 = blocks human SENP8 cleavage of Nedd8 substrate. Q96LD8. 0.64% of 360,000 active. inhibition, % at 20 µM. recombinant SENP8, Nedd8 substrate fluorescence. AID 602440; in the data active means inhibition mostly above about 40%, no sharp cut-off; inactive means mostly below about 27%
Target sequence (Q96LD8 whole entry, looked up): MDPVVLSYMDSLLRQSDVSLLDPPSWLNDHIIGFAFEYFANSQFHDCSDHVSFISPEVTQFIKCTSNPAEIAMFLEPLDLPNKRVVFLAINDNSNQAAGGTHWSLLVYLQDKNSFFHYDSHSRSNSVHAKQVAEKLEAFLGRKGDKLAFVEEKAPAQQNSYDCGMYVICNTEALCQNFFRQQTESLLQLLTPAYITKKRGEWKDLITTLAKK
SENP1 inh = blocks the human SENP1 SUMO protease catalytic domain; recombinant SENP1 catalytic domain, CyPet-SUMO1-YPet FRET cleavage; 0.21% of 360,000 active; Q9P0U3; inhibition, % at 10 µM;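 active means inhibition at least 30% at 10 µM, raw YFP signal under a set limit, fluorescence ratio 0.5 to 1.5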;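 further: 0% = enzyme with DMSO and 100% = no enzyme wells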
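material = recombinant human SENP1 catalytic domain, His6-tagged | quantity = 20 pM enzyme | reagent = 25 nM SUMO1 FRET substrate | compound dosing = 10 µM single point, 0.5% DMSO | timing = 50 min enzyme reaction, room temperature, light-protected | detection = FRET, CFP and YFP emission | control set = no-enzyme low, enzyme-DMSO high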
SENP8 block-2 = SENP8 protease inhibition; inhibition, % at 10 µM; Q96LD8; 1.2% of 330,000 active; purified SENP8, Z-RLRGG-aminoluciferin cleavage, luminescence; in the data active means inhibition above about 50%
SENP6 block = SENP6 protease inhibition. 1.8% of 330,000 active. inhibition, % at 10 µM. AID 2599. Q9GZR1. Recombinant SENP6 catalytic domain, aminoluciferin luminescence;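 active means inhibition above about 50% at the single tested dose, limit read from the data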;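 further: plate controls were DMSO wells with enzyme for no effect and DMSO wells lacking enzyme for full effect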
The depositor's hits bear a star; / = no result given.

SMILES	SENP7 block	SENP8 block-1	SENP1 inh	SENP8 block-2	SENP6 block
Cc1ccc(NC(=O)N2CCOCC2)cc1NC(=O)N1CCOCC1	/	15	3	/	/
O=C(Nc1ccc(S(=O)(=O)Nc2ncccn2)cc1)c1cccc([N+](=O)[O-])c1	/	17	0	/	/
COC(=O)c1ccc(Cn2cc([N+](=O)[O-])cn2)cc1	8	2	0	-4	-8
CCOC(=O)Nc1cccc(Nc2ccccc2)c1	-4	1	-3	-3	-13
O=C(O)c1ccccc1C(=O)Nc1ccccn1	0	18	1	2	-17
CC(C)(C)c1ccc(/C=N/Nc2cccc(C(=O)O)c2)cc1	-3	-18	0	27	10
CCOc1ccc(NC(=O)Nc2nc3ccc(S(C)(=O)=O)cc3s2)cc1	2	-36	1	2	-7
Cc1cccnc1NC(=O)c1cccc(S(=O)(=O)NCc2ccccc2)c1	-2	-1	2	12	-2
Fc1ccc(N/N=C/c2ccncc2)c(F)c1	30	1	3	44	58*
COCCCNC(=O)c1ccc2c3c(onc13)-c1ccccc1C2=O	18	106*	8	38	54*
COc1ccc(CCNC(=O)CN(C)S(=O)(=O)c2cccs2)cc1	3	9	2	0	-9
COc1ccc(C=C2SC(=S)NC2=O)cc1	/	25	-6	/	/
Cn1cc(-c2ccccc2C(=O)O)c(=O)c2cc(Cl)ccc21	6	-296	-2	3	11
O=C(/C=C/Nc1ccc(Nc2ccccc2)cc1)c1cccs1	/	16	58	/	/
O=C1NC2=C(CCc3ccccc32)C(c2ccccc2)N1 (stereo not drawn)	73*	-167	-11	87*	95*
Nc1c(C(=O)NCc2ccco2)c2nc3ccccc3nc2n1CCc1ccc(F)cc1	44	-259	-22	58*	67*
Cc1nnc(SCC(=O)N(CCC#N)c2ccc3c(c2)OCCO3)s1	-2	2	-1	-11	-33
Oc1c(CN2CCOCC2)cc(CN2CCOCC2)c(O)c1O	/	52*	13	/	/
COc1ccc(NC(=O)Nc2ccc(F)c(Cl)c2)cc1	51*	14	0	9	-5
COc1ccc(N=NC2=C(O)CC(C)(C)CC2=O)c(OC)c1	-2	22	69*	1	2
CC(=O)N1CCC(c2nc3ccccc3n2C(C)C(=O)NCc2ccccc2)CC1 (stereo not drawn)	/	11	2	/	/
Cc1ccc2cccc(NC3OC(=O)c4ccccc43)c2n1 (stereo not drawn)	36	10	-23	22	51*
Cc1ccccc1/C=N/NC(=O)c1sccc1C	99*	3	6	95*	96*
Cc1cc(/C=N/NC(=O)c2cccc([N+](=O)[O-])c2)c(C)n1-c1ccccc1	-19	13	1	-6	-6
CN(c1cccc2cccnc12)S(=O)(=O)c1ccccc1	-7	8	-1	-3	-10
SMILES	SENP7 block	SENP8 block-1	SENP1 inh	SENP8 block-2	SENP6 block
Clc1c(CSc2nc3ccccc3o2)nc2ccccn12	37	4	-1	19	52*
Cc1ccccc1/C=C1\Oc2ccccc2C1=O	51*	-27	-3	63*	78*
CC(C)(C)c1ccc(S(=O)(=O)/N=C2\C=C(NS(=O)(=O)c3ccccc3)C(=O)c3ccccc32)cc1	7	51*	0	3	27
CC(=O)Nc1cccc(NC(=O)Nc2ccc(F)cc2F)c1	-6	10	0	-16	-19
Cc1cc2nn(-c3ccc(F)cc3)nc2cc1N	6	-335	-30	70*	76*
CCCCc1ccc(NC(=O)CSc2nc(=O)n3cc(C)ccc3n2)cc1	1	-9	-1	12	-1
Cc1cc(C=C2C(=O)c3ccccc3C2=O)c(C)n1-c1ccc(C(=O)O)cc1	1	-15	-25	-2	-5
CC1=NN(c2ccccc2)C(=O)C1	-3	49*	3	-5	-8
COc1cc([N+](=O)[O-])cc(/C=N/NC(=O)C(O)(c2ccccc2)c2ccccc2)c1O	-5	50*	-7	-1	-8
CC(=O)Oc1ccc2c(=O)c(-c3ccccc3)coc2c1	59*	-193	-1	22	21
CCc1ccc2[nH]c(O)c(N=Nc3nc(-c4ccccc4)cs3)c2c1	8	34	33*	-1	-1
C/C(=N\NC(=O)c1cc2ccccc2cc1O)c1ccccn1	72*	-4	16	89*	95*
CCOc1ccc(/C=N/NC(=O)c2cc3ccccc3cc2OC)cc1	-12	-157	-1	14	-5
Oc1ccc(NCc2ccccc2OCc2ccccc2)cc1	12	62*	1	-4	50
CN(C)c1ccc(/C=N/N2CCN(c3ccccn3)CC2)cc1	78*	11	3	62*	74*
Cc1ccc(C(=O)N2C(=O)c3cccc(N)c3C2=O)o1	4	-108	-36	-2	82*
COc1ccccc1C(=O)Nc1nc2ccccc2s1	100*	-171	1	97*	100*
O=C(O)c1ccccc1C(=O)c1cccs1	-6	12	0	-1	-3
Oc1ccc(N=Nc2cccc(Cl)c2)cc1C=Nc1ccc(N2CCOCC2)cc1	/	53*	6	/	/
O=S(=O)(c1ccccc1Br)N(Cc1ccccc1)CC(O)COCc1ccccc1 (stereo not drawn)	-1	2	1	/	/
COc1ccc(C(=O)/C=C/Nc2ccccn2)c(OC)c1	14	-332	-32	-1	3
Fc1ccc2nc(-c3ccccc3)ccc2c1	/	17	0	/	/
CCOC(=O)c1sc(-c2ccc(F)cc2)cc1N	1	-228	3	-15	11
CN(CC(=O)Nc1ccc(Cl)c(C(F)(F)F)c1)C(=O)CNC(=O)C1CCCCC1	1	9	-1	-1	-25
CC(C)C1C(C#N)=C(N)Oc2n[nH]c(-c3ccccc3)c21 (stereo not drawn)	-1	8	1	-2	1
N#C/C(=C/c1ccc(-c2cc(C(=O)O)cc(C(=O)O)c2)o1)c1nc2ccccc2s1	3	/	/	3	-19
COc1ccc(CC2=C(O)c3ccccc3C(=O)C2=O)cc1	15	68*	0	16	13
CC(OC(=O)CCNS(=O)(=O)c1ccccc1)C(=O)Nc1ccc(S(=O)(=O)N2CCCCC2)cc1 (stereo not drawn)	/	7	1	/	/
Cc1cc(C)c(Nc2cc(S(=O)(=O)O)c(N)c3c2C(=O)c2ccccc2C3=O)c(C)c1	/	48*	-28	/	/
